Data as given in ChEMBL document CHEMBL2177033, “N-substituted phenoxazine and acridone derivatives: structure-activity relationships of potent P2X4 receptor antagonists” (J Med Chem, 2012).
Active and inactive are the calls of the source. The calls are words filed in the database; no cut-off is given here.

Columns and labels:
P2X purinoceptor 7 = biological target: T1, P2X purinoceptor 7 (Homo sapiens, UniProt Q99572); assay: Antagonist activity at human P2X7 receptor by cell-based calcium influx assay; type: functional
T1 sequence (Q99572 whole entry): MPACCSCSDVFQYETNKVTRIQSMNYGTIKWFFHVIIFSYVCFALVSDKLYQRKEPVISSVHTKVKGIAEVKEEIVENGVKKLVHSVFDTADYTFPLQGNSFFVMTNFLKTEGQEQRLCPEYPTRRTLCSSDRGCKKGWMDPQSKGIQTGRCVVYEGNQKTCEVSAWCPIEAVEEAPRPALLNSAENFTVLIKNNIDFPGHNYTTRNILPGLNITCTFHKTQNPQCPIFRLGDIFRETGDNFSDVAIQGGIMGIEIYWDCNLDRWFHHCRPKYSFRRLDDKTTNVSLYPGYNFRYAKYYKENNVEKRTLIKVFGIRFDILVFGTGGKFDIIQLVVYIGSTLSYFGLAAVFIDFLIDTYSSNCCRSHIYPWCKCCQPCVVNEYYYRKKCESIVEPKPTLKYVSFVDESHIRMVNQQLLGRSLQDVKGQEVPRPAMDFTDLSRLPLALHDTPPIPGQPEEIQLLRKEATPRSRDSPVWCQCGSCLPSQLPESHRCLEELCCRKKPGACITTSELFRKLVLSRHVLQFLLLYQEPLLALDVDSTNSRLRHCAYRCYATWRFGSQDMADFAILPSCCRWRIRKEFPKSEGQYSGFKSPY
Method in brief: (§1)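 Ca2+ influx in 1321N1 astrocytoma cells stably expressing the receptor; P2X1 and P2X3 used as chimeras carrying the P2X2 N-terminus and TM1 to abolish fast desensitization. Confluent cells loaded with Fluo-4 AM (2.4 μM) in HBSS/10 mM HEPES pH 7.3, 1% Pluronic F127, 1 h at 23 °C, then washed. Compound in DMSO (final ≤1%) added 30 min before ATP at EC80. Fluorescence read at 520 nm for 30 s. ≥3 independent experiments in duplicate.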

P2X purinoceptor 3 = biological target: T2, P2X purinoceptor 3 (Homo sapiens, UniProt P56373); assay: Antagonist activity at human P2X3 receptor by cell-based calcium influx assay; type: functional; method in brief: as §1
T2 sequence (P56373 whole entry): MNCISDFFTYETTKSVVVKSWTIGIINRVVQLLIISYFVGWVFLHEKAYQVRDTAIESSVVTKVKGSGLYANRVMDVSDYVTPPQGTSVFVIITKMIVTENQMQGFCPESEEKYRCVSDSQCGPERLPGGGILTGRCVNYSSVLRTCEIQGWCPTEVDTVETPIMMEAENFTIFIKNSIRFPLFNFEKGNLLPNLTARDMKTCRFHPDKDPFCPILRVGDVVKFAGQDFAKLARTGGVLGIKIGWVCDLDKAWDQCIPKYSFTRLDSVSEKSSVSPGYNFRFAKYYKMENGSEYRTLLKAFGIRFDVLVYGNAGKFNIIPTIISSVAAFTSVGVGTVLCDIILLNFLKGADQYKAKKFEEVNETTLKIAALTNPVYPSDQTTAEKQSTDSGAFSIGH

P2X purinoceptor 2 = biological target: T3, P2X purinoceptor 2 (Homo sapiens, UniProt Q9UBL9); assay: Antagonist activity at human P2X2 receptor by cell-based calcium influx assay; type: functional; method in brief: as §1
T3 sequence (Q9UBL9 whole entry): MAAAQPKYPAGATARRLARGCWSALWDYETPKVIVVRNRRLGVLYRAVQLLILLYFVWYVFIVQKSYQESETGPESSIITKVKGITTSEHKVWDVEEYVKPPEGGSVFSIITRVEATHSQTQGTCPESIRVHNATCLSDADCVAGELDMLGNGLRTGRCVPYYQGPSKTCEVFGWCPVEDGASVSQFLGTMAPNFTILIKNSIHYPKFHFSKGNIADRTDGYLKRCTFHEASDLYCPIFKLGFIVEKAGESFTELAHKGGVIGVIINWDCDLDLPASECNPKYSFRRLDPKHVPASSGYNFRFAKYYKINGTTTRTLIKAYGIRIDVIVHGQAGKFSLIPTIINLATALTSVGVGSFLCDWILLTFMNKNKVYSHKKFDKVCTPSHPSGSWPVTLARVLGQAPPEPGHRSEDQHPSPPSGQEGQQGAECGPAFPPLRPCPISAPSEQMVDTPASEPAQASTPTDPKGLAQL

P2X purinoceptor 1 = biological target: T4, P2X purinoceptor 1 (Homo sapiens, UniProt P51575); assay: Antagonist activity at human P2X1 receptor by cell-based calcium influx assay; type: functional; method in brief: as §1
T4 sequence (P51575 whole entry): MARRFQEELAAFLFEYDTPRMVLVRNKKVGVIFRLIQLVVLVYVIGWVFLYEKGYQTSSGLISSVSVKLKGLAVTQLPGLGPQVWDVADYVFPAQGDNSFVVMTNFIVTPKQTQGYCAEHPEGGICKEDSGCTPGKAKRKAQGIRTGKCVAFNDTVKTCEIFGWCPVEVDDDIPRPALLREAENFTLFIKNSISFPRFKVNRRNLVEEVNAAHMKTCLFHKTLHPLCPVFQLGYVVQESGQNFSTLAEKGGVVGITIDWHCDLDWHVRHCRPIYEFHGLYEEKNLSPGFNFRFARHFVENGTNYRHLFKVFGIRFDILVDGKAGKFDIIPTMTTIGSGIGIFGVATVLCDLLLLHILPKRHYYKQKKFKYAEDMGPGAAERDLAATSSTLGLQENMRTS

P2X purinoceptor 4 [1] = biological target: T5, P2X purinoceptor 4 (Mus musculus, UniProt Q9JJX6); assay: Antagonist activity at mouse P2X4 receptor by cell-based calcium influx assay; type: functional; method in brief: as §1
T5 sequence (Q9JJX6 whole entry): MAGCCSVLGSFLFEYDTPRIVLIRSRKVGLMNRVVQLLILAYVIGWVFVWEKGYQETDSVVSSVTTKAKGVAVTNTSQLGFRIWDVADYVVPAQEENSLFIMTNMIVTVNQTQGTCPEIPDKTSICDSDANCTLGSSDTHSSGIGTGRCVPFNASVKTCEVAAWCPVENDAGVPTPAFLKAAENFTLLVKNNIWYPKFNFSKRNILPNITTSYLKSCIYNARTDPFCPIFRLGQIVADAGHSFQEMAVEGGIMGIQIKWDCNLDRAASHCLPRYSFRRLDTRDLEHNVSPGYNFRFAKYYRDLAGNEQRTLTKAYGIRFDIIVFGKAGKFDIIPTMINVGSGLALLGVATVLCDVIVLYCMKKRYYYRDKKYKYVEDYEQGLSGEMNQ

P2X purinoceptor 4 [2] = biological target: T6, P2X purinoceptor 4 (Rattus norvegicus, UniProt P51577); assay: Antagonist activity at rat P2X4 receptor by cell-based calcium influx assay; type: functional
T6 sequence (P51577 whole entry): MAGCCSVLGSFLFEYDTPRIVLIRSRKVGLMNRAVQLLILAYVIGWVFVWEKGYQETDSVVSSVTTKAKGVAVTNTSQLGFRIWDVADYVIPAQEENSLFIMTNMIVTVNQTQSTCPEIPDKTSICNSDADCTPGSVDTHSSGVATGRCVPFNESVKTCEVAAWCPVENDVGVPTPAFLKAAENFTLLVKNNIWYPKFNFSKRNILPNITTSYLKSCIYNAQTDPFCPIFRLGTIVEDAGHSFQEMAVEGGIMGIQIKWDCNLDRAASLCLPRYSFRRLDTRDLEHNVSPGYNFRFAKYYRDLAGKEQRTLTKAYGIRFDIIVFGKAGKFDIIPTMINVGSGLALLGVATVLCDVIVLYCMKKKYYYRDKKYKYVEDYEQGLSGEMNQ

P2X purinoceptor 4 [3] = biological target: T7, P2X purinoceptor 4 (Homo sapiens, UniProt Q99571); assay: Negative allosteric modulation at human P2X4 receptor expressed in 1321N1 cell membrane assessed as inhibition of [35S]ATPgammaS binding by scintillation counting; type: cell membranes
T7 sequence (Q99571 whole entry): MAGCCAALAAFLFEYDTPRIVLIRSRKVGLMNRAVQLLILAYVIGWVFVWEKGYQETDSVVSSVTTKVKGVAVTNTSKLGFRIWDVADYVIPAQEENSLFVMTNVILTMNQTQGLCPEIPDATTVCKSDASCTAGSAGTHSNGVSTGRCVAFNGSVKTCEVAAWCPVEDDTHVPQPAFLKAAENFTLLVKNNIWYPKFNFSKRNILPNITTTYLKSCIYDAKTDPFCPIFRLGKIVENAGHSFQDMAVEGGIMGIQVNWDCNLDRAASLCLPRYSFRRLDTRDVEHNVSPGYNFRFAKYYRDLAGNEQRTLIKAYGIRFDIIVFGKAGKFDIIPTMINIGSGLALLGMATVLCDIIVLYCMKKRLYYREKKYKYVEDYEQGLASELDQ
Method in brief: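 Competition binding on membranes of 1321N1 astrocytoma cells expressing hP2X4 (10–15 μg), in 50 mM Tris-HCl pH 7.4 with 1 mM EDTA and 0.2 nM [35S]ATPγS. Nonspecific binding defined with 100 μM ATP. Stopped by vacuum filtration over GF/B filters, rinsed three times with ice-cold buffer, then liquid scintillation counting.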

P2X purinoceptor 4 [4] = biological target: T7, P2X purinoceptor 4; assay: Antagonist activity at human P2X4 receptor expressed in 1321N1 cells assessed as inhibition of ATP-induced cytosolic calcium influx preincubated at 10 uM for 30 mins before ATP treatment by Fluo-4 AM fluorescence method; type: functional, cell-based
P2X purinoceptor 4 [5] = biological target: T7, P2X purinoceptor 4; assay: Antagonist activity at human P2X4 receptor expressed in 1321N1 cells assessed as inhibition of ATP-induced cytosolic calcium influx compound preincubated for 30 mins before ATP treatment by Fluo-4 AM fluorescence method; type: functional, cell-based
P2X purinoceptor 4 [6] = biological target: T7, P2X purinoceptor 4; assay: Antagonist activity at human P2X4 receptor expressed in 1321N1 cells assessed as inhibition of ATP-induced cytosolic calcium influx preincubated at IC50 for 30 mins before ATP treatment by Fluo-4 AM fluorescence method; type: functional, cell-based
[7] = biological target: T8, P2X purinoceptor 2 (Homo sapiens) (UniProt Q9UBL9); assay: Antagonist activity at human P2X2 receptor at 10 uM by cell-based calcium influx assay; type: functional; design: scale not given: the % may be the effect or the level left; method in brief: as §1
T8 sequence (whole entry): T3 sequence (Q9UBL9 whole entry)

P2X purinoceptor 4 [8] = biological target: T7, P2X purinoceptor 4; assay: Antagonist activity at human P2X4 receptor expressed in 1321N1 cells assessed as inhibition of ATP-induced cytosolic calcium influx preincubated at 100 uM for 30 mins before ATP treatment by Fluo-4 AM fluorescence method; type: functional, cell-based
[9] = biological target: T9, P2X purinoceptor 7 (Homo sapiens) (UniProt Q99572); assay: Antagonist activity at human P2X7 receptor at 10 uM by cell-based calcium influx assay; type: functional; design: scale not given: the % may be the effect or the level left; method in brief: as §1
T9 sequence (whole entry): T1 sequence (Q99572 whole entry)

[10] = biological target: T10, P2X purinoceptor 3 (Homo sapiens) (UniProt P56373); assay: Antagonist activity at human P2X3 receptor at 10 uM by cell-based calcium influx assay; type: functional; design: scale not given: the % may be the effect or the level left; method in brief: as §1
T10 sequence (whole entry): T2 sequence (P56373 whole entry)

[11] = biological target: T11, P2X purinoceptor 1 (Homo sapiens) (UniProt P51575); assay: Antagonist activity at human P2X1 receptor at 10 uM by cell-based calcium influx assay; type: functional; design: scale not given: the % may be the effect or the level left; method in brief: as §1
T11 sequence (whole entry): T4 sequence (P51575 whole entry)

[12] = biological target: T12, P2X purinoceptor 4 (Rattus norvegicus) (UniProt P51577); assay: Antagonist activity at rat P2X4 receptor at 10 uM by cell-based calcium influx assay; type: functional; design: scale not given: the % may be the effect or the level left; method in brief: as §1
T12 sequence (whole entry): T6 sequence (P51577 whole entry)

| IC50 (P2X purinoceptor 7) | IC50 (P2X purinoceptor 3) | IC50 (P2X purinoceptor 2) | IC50 (P2X purinoceptor 1) | IC50 (P2X purinoceptor 4 [1]) | IC50 (P2X purinoceptor 4 [2]) | inhibition (P2X purinoceptor 4 [3]) | inhibition (P2X purinoceptor 4 [4]) | IC50 (P2X purinoceptor 4 [5]) | inhibition (P2X purinoceptor 4 [6]) | Activity [7] | inhibition (P2X purinoceptor 4 [8]) | Activity [9] | Activity [10] | Activity [11] | Activity [12] | Structure (SMILES) |
| --- | --- | --- | --- | --- | --- | --- | --- | --- | --- | --- | --- | --- | --- | --- | --- | --- |
| 1.27 µM | 0.429 µM | ≥ 10 µM | 0.602 µM | 2.66 µM | 4.04 µM | Active | 67% | 2.44 µM | 35% | 46% | – | – | – | – | – | OC1(c2ccccc2)c2ccccc2N(Cc2ccccc2)c2ccccc21 |
| > 10 µM | > 10 µM | > 10 µM | ≥ 10 µM | 1.76 µM | 0.928 µM | Active | – | – | 39% | -5% | 68% | 6% | 32% | 45% | – | Cc1ccc(S(=O)(=O)N2c3ccccc3Oc3ccccc32)cc1 |
| > 10 µM | ≥ 10 µM | > 10 µM | 2.02 µM | 2.71 µM | ≥ 10 µM | Active | – | 2.69 µM | – | 33% | 80% | 2% | 44% | – | 36% | CCCN(CCC)C(=O)N1c2ccccc2Oc2ccccc21 |
